# Publication PMC9253162 (Bioactive Materials, 2022)
# What was measured:
# [1] = test system: P. aeruginosa (ATCC-27853); assay: MIC, turbidity-based broth dilution assay; format: cell-based, Pseudomonas aeruginosa; conditions: 2–7 × 10^5 CFU/mL, 37 °C, 190 rpm, 16 h
# Outline: (§1)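 Turbidity-based broth dilution at 2–7 × 10^5 CFU/mL, shaken at 190 rpm and 37 °C for 16 h, with Polymyxin-B as positive control. For the selectivity index (HC50/MIC), hemolysis was measured on mouse red blood cells. Triton X-100 set 100% lysis, and RBCs in PBS gave the background that was subtracted. HC50 was taken as the concentration causing 50% hemolysis.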
# [2] = test system: E. coli (ATCC-25922); assay: MIC, turbidity-based broth dilution assay; format: cell-based, Escherichia coli; conditions: 2–7 × 10^5 CFU/mL, 37 °C, 190 rpm, 16 h
# Outline: as §1
substance,measurement,setting,value
Polymyxin-B,Minimum Inhibitory Concentration P. aeruginosa,[1],1.0 µg/mL
same,Minimum Inhibitory Concentration E. coli,[2],<0.5 µg/mL
